The structures appear in SMILES notation. The source made the active and inactive calls.

Data set [1] concerns Rattus norvegicus. Nature of the data set: Antinociceptive activity in Wistar rat pups assessed as paw-lifting at 10 mg/kg, ip administered 1 hr on postnatal day 7 prior to formalin challenge measured for 60 secs at 5 mins interval for 60 mins. Type of data set: functional, organism-based. The method in brief: (§1)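 Honokiol in corn oil (vehicle alone as control) given ip 1 h before intraplantar sc injection of 5% formalin (10 μL) or saline into the left forepaw. Recuperation behaviours (paw licking, lifting, flinching, rolling) scored for 60 s at 5 min intervals over 60 min. Phase I at 5 min, phase II tonic period 5−60 min. Blinded observers, n = 8 per group, mean ± SEM.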

Data set [2] has as its system Rattus norvegicus. Put plainly: Antinociceptive activity in Wistar rat pups assessed as flinching at 10 mg/kg, ip administered 1 hr on postnatal day 7 prior to formalin challenge measured for 60 secs at 5 mins interval for 60 mins. Type of data set: functional, organism-based. The method in brief: as §1
The test system of data set [3] is Rattus norvegicus. Nature of the data set: Antinociceptive activity in Wistar rat pups assessed as rolling at 10 mg/kg, ip administered 1 hr on postnatal day 7 prior to formalin challenge measured for 60 secs at 5 mins interval for 60 mins. Type of data set: functional, organism-based. The method in brief:
as §1

Data set [4] deals with Rattus norvegicus. Nature of the data set: Antinociceptive activity in formalin-induced Wistar rat pups pain model assessed as decrease in recuperation time at 10 mg/kg, ip administered 1 hr on postnatal day 7 prior to formalin challenge. It is filed as functional. The method in brief: as §1
Data set [5] has as its system Rattus norvegicus. Put plainly: Antinociceptive activity in formalin-induced Wistar rat pups pain model assessed as decrease in thermal hyperalgesia at 10 mg/kg, ip administered daily from postnatal day 4 to day 6 prior to formalin challenge followed by further compound administration every other day until postnatal day 17 to day 21 by hot plate test. Type of data set: functional, organism-based. The method in brief: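 Chronic severe pain model: 5% formalin (10 μL sc) or saline injected into each paw in sequence at 1 h intervals, daily P4−P6. Honokiol or corn oil ip before insult each day, then every other day until P21. Latency to jump on a 55 ± 2 °C hot plate, cutoff 30 s. Three readings at least 15 min apart averaged per animal. Blinded, mean ± SEM.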
On the technique in general: In hot-plate and tail-flick tests a longer latency is read as antinociception.

In data set [6] the test system is Rattus norvegicus. Put plainly: Antinociceptive activity in formalin-induced Wistar rat pups pain model assessed as improved exploratory behavior at 10 mg/kg, ip administered 1 hr on postnatal day 7 prior to formalin challenge measured on postnatal day 21 by defensive withdrawal test. Type of data set: functional, organism-based. The method in brief: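 Defensive withdrawal at P21, during the dark cycle, after the neonatal formalin or saline insult with ip honokiol or corn oil. Habituation to the 50 × 50 × 50 cm open field for 10 min without the chamber. Animals then started in a dark chamber along the wall. Latency measured until all four paws were outside the chamber. Blinded, mean ± SEM.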

The subject of data set [7] is Rattus norvegicus. Nature of the data set: Toxicity in formalin-induced Wistar rat pups pain model assessed as change in exploratory behavior by measuring distance travelled at 10 mg/kg, ip administered 1 hr […] prior to formalin challenge measured for 5 mins on postnatal day 21 by open field test. It is filed as organism-based. The note with it: in vivo. The method in brief: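 Open-field test at P21 during the dark cycle, 1 h after ip honokiol or corn oil. Rats explored a 50 × 50 × 50 cm box for 5 min under video tracking, and total distance travelled was calculated. n = 3 or 4 per group.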

Data set [8] deals with Rattus norvegicus. Put plainly: Antinociceptive activity in formalin-induced Wistar rat pups pain model assessed as downregulation of c-Fos expression in hippocampus at 10 mg/kg, ip administered on postnatal day 7 measured after 3 days post formalin challenge by immunohistochemical staining assay relative to control. It is filed as functional, organism-based. The method in brief: (§2)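 c-Fos immunohistochemistry on brain sections from P7 rats after the 3-day formalin or control protocol. Sections fixed in formalin, treated with 0.3% H2O2, blocked in 1% fish gel, then anti-c-Fos 1:500 for 24 h and biotinylated IgG. Six 20 μm sections ≥90 μm apart per animal, each with six random 20× fields counted. n = 6−8 per group.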

Data set [9] deals with Rattus norvegicus. Put plainly: Antinociceptive activity in formalin-induced Wistar rat pups pain model assessed as downregulation of c-Fos expression in thalamus at 10 mg/kg, ip administered on postnatal day 7 measured after 3 days post formalin challenge by immunohistochemical staining assay relative to control. Type of data set: functional, organism-based. The method in brief:
as §2

In data set [10] the test system is Rattus norvegicus. Put plainly: Antinociceptive activity in formalin-induced Wistar rat pups pain model assessed as upregulation of substance P receptor expression in alveus at 10 mg/kg, ip administered 1 hr on postnatal day 7 prior to formalin challenge measured on postnatal day 21 by immunohistochemical staining assay relative to control. It is filed as functional, organism-based. The method in brief: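 Substance P receptor immunostaining at P21, 14 days after the 3-day formalin or saline protocol with ip honokiol or corn oil. Sections fixed in formalin then cold methanol, 0.2% Triton under 3 min, 1% fish gel block 1 h, primary antibody 24 h, then secondary. Positive cells counted in the hippocampal alveus, mean ± SEM.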

Data set [11] concerns Rattus norvegicus. Nature of the data set: Antinociceptive activity in Wistar rat pups assessed as paw-licking at 10 mg/kg, ip administered 1 hr on postnatal day 7 prior to formalin challenge measured for 60 secs at 5 mins interval for 60 mins. It is filed as functional, organism-based. The method in brief:
as §1

Data set [12] concerns Rattus norvegicus. Nature of the data set: Antinociceptive activity in formalin-induced Wistar rat pups pain model assessed as increased in discrimination ratio at 10 mg/kg, ip administered 1 hr on postnatal day 7 prior to formalin challenge measured on postnatal day 21 by novel object recognition test.

Regarding `C=CCc1ccc(O)c(-c2ccc(O)c(CC=C)c2)c1` [HONOKIOL], the outcome in the data set on Rattus norvegicus [1], in the data set on Rattus norvegicus [2], in the data set with Rattus norvegicus [3], in the data set with Rattus norvegicus [5], in the data set with Rattus norvegicus [6] and with Rattus norvegicus [8] was Active. In addition, the outcome in the data set with Rattus norvegicus [9], with Rattus norvegicus [10], with Rattus norvegicus [11] and in the data set with Rattus norvegicus [12] was Active. Also, the Time with Rattus norvegicus [4] is given as 30 min. For the same compound, in the data set on Rattus norvegicus [7], the Activity was 4000 mm.

The values above are taken from ChEMBL document CHEMBL3745653, “Honokiol for the Treatment of Neonatal Pain and Prevention of Consequent Neurobehavioral Disorders” (J Nat Prod, 2015).
